# Results pooled from the literature.
# Each line is one published result; the experiments were not run side by side.
# HTR2A: 5-hydroxytryptamine receptor 2A (HTR2A, Homo sapiens, UniProt P28223)
# Oprm1: Mu-type opioid receptor (Oprm1, Mus musculus, UniProt P42866)
# CNR1: Cannabinoid receptor 1 (CNR1, Homo sapiens, UniProt P21554)
Structure (SMILES),target,test,setting,endpoint,value
O=c1c2cc(Cl)ccc2[nH]c(=S)n1Cc1cccnc1,HTR2A,cell-free assay,,IC50,2600 nM
CCCCC1CNC2CCc3ccc(OC)cc3C12 (racemic),"Sigma non-opioid intracellular receptor 1 (SIGMAR1, Homo sapiens, UniProt Q99720)","ligand displacement, radioligand",,Ki,0.81 nM
CC(C)[C@@H](CN1CCc2ccccc2C1)NC(=O)Cc1c[nH]c2ccccc12,Oprm1,"ligand displacement, radioligand",,Ki,1240 nM
CC(C)(NC(=O)c1nn(CCCCC(F)(F)F)c2ccccc12)c1cccc(C(N)=O)c1,CNR1,"ligand displacement, radioligand",cell membranes,Ki,210 nM
CCCCC/C=C\[C@H](C)/C=C\C/C=C\Cc1ccccc1CCCC(=O)N[C@H](C)CO,CNR1,"cAMP, agonist",,EC50,1610 nM
CC[C@H](C)[C@@H](C(=O)N1CCC[C@H]1c1nccs1)N(C)C(=O)[C@H](CC(C)C)N(C)C(=O)[C@H](Cc1ccc(OC)cc1)N(C)C(=O)/C=C(\C)OC,CNR1,"ligand displacement, radioligand",,IC50,16600 nM
COc1cc2c3c(c1OC)-c1c(OC)ccc(Br)c1CC3N(C)CC2 (centres unmarked),HTR2A,"cell-free assay, radioligand",,Ki,373 nM
O=C(O)Cn1c(=O)n(Cc2ccc(Br)cc2F)c(=O)c2ccc(Cl)cc21,"Fatty acid-binding protein, intestinal (Homo sapiens, UniProt P12104, T55A)","ligand displacement, fluorescence",,Kd,2680 nM
CC(C)(NC(=O)c1nn(Cc2ccc(C#N)cc2)c2ccccc12)c1cccc(C(N)=O)c1,CNR1,"ligand displacement, radioligand",cell membranes,Ki,98 nM
COc1cc2c(cc1OC)CN(CCc1ccc(NC(=O)c3cccc4c(=O)c5cccc(OC)c5[nH]c34)cc1)CC2,"Kappa-type opioid receptor (OPRK1, Homo sapiens, UniProt P41145)",cell-free assay,,Ki,> 10000 nM
CC[C@H](C)[C@H](NC(=O)[C@H](CCC(=O)O)NC(=O)[C@H](C)NC(=O)[C@H](CCCCN)NC(=O)[C@H](CC(C)C)NC(=O)[C@@H](NC(=O)[C@H](CCC(=O)O)NC(=O)[C@@H](NC(=O)[C@H](CCC(=O)O)NC(=O)[C@H](CC(=O)O)NC(=O)[C@H](C)NC(=O)[C@@H](NC(=O)[C@@H](NC(=O)[C@H](C)NC(=O)[C@H](C)NC(=O)CCNC(=O)[C@@H](N)CCCCNC(=O)CCCC[C@@H]1SC[C@@H]2NC(=O)N[C@@H]21)C(C)C)[C@@H](C)O)[C@@H](C)O)C(C)C)C(=O)N[C@@H](CO)C(=O)N[C@@H](CCCCN)C(=O)N[C@@H](C)C(=O)N[C@H](C(=O)N[C@@H](CCCCN)C(=O)N[C@@H](CCC(N)=O)C(=O)N[C@H](C(=O)N[C@@H](CCC(N)=O)C(=O)N[C@@H](CCC(=O)O)C(=O)N[C@@H](CCC(=O)O)C(=O)N[C@@H](CC(=O)O)C(=O)N1CCC[C@H]1C(=O)N[C@@H](CC(N)=O)C(N)=O)C(C)C)C(C)C,"Myc proto-oncogene protein (MYC, Homo sapiens, UniProt P01106)","binding, BLI",,Kd,4600 nM
CCOC(=O)c1ccc(OC(=O)CCCCCN=C(N)N)cc1,"Vitamin K-dependent protein C (PROC, Homo sapiens, UniProt P04070)","enzyme activity, inhibitor",,IC50,157 nM
CCCCC/C=C\C/C=C\C/C=C\Cc1ccccc1CCCC(=O)N[C@H](C)CO,CNR1,"β-arrestin recruitment, agonist",,EC50,607 nM
CC(C)[C@H](CN1CCc2ccccc2C1)NC(=O)c1cccc(-c2cccc(O)c2)c1,Oprm1,"ligand displacement, radioligand",,Ki,3100 nM
C[C@@H](O)[C@@H]1NC(=O)CNC(=O)[C@H](Cc2c[nH]cn2)NC(=O)[C@H](Cc2c[nH]c3ccccc23)NC(=O)[C@H](CC(N)=O)NC(=O)CNC(=O)C[C@@H](C(=O)N[C@@H](Cc2c[nH]c3ccccc23)C(=O)N[C@@H](Cc2ccccc2)C(=O)N[C@@H](Cc2ccccc2)C(=O)N[C@@H](CC(N)=O)C(=O)N[C@@H](Cc2ccc(O)cc2)C(=O)N[C@@H](Cc2ccc(O)cc2)C(=O)N[C@@H](Cc2c[nH]c3ccccc23)C(=O)O)NC(=O)[C@@H]2CCCN2C(=O)[C@H](CO)NC1=O,"Endothelin-1 receptor (EDNRA, Homo sapiens, UniProt P25101)","ligand displacement, radioligand",cell membranes,IC50,> 10000 nM
c1cncc([C@@H]2CCCN2)c1,"Neuronal acetylcholine receptor; alpha4/beta2 (Rattus norvegicus, UniProt P09483+P12390)","cell-free assay, radioligand",,Ki,334 nM
CC(C)(NC(=O)c1nn(CCCCCF)c2ccccc12)c1cccc(C(N)=O)c1,CNR1,"ligand displacement, radioligand",cell membranes,Ki,68 nM
